{"data": "Experimental data of several laboratories", "target": "Serine/threonine-protein kinase 32A (STK32A, Homo sapiens, UniProt Q8WU08)", "note": "Each line is one published result; the experiments were not run side by side."}
{"SMILES": "FC(F)(F)Oc1cccc(-c2cnc3ccc(-c4ccncc4)nn23)c1", "test": "binding, competition with immobilised ligand", "conditions": "5 µM", "remaining binding": "75%"}
{"SMILES": "CN(C)c1ncc(F)c(-c2cnn3ncccc23)n1", "test": "binding", "conditions": "1 µM", "remaining binding": "100%"}
{"SMILES": "c1cncc(-c2cccc(Nc3nccc(NC4CCCCC4)n3)c2)c1", "test": "binding, competition with immobilised ligand", "conditions": "10 µM", "remaining binding": "69%"}
{"SMILES": "CNC(=O)Nc1ccc2c(c1)CC[C@@]21OC(=O)N(CC(=O)N(Cc2ccc(F)cc2)[C@@H](C)C(F)(F)F)C1=O", "test": "binding, competition with immobilised ligand", "conditions": "1 µM", "remaining binding": "88%"}
{"SMILES": "C=CC(=O)N1CCC(C(=O)NCC(=O)N2CCN(c3nc(-c4cnc(N)nc4C(F)F)nc(N4CCOCC4)n3)CC2)CC1", "test": "binding, competition with immobilised ligand", "conditions": "1 µM", "remaining binding": "91%"}
{"SMILES": "Cc1c[nH]c2nccc(Oc3c(F)cc(Nc4cc(Cl)nc(N)n4)cc3F)c12", "test": "cell-free assay, competition with immobilised ligand", "conditions": "0.1 µM", "remaining binding": "86%"}
{"SMILES": "COc1ncc2cc3ccccc3nc2c1C#N", "test": "binding, competition with immobilised ligand", "conditions": "5 µM", "remaining binding": "100%"}
{"SMILES": "O=C(Nc1c[nH]nc1C(=O)NC1CCNCC1)c1cc(F)cc(F)c1", "test": "binding, competition with immobilised ligand", "conditions": "1 µM", "remaining binding": "95%"}
{"SMILES": "N[C@H]1CCN(c2nccc(-c3cnn4ncccc34)n2)C1", "test": "binding", "conditions": "1 µM", "remaining binding": "87%"}
{"SMILES": "Cc1cnc(Nc2ccc(C(=O)N3CCC(N4CCCC4)CC3)cc2)nc1-c1cc2ccccc2s1", "test": "binding, competition with immobilised ligand", "conditions": "1 µM", "remaining binding": "79%"}
{"SMILES": "C[C@H]1CCN(c2nccc(-c3cnn4ncccc34)n2)C1", "test": "binding", "conditions": "1 µM", "remaining binding": "64%"}
{"SMILES": "O=C(NCCCN1CCOCC1)c1ccc(Nc2ncc(Cl)c(-c3ccc(Cl)s3)n2)cc1", "test": "binding, competition with immobilised ligand", "conditions": "1 µM", "remaining binding": "93%"}
{"SMILES": "Cc1cnn2ncc(-c3ccnc(N(C)C)n3)c2c1", "test": "binding", "conditions": "1 µM", "remaining binding": "71%"}
{"SMILES": "Cc1c(NC(=O)c2cc(C(N)=O)nc3cc(F)ccc23)c(C(F)(F)F)nn1Cc1ccc(C(C)(C)C)cc1", "test": "cell-free assay, competition with immobilised ligand", "conditions": "1 µM", "remaining binding": "100%"}
{"SMILES": "CNC(=O)[C@@H]1CC[C@@H](n2c(-c3ccc4cnccc4c3)nc3ccc(C(=O)NCc4cccc(C(N)=O)c4)cc32)C1", "test": "binding, competition with immobilised ligand", "conditions": "1 µM", "remaining binding": "100%"}
{"SMILES": "c1cnn2ncc(-c3ccnc(N4CCC45COC5)n3)c2c1", "test": "binding", "conditions": "1 µM", "remaining binding": "58%"}
{"SMILES": "CN(c1ccnc(CNc2nc(Nc3ccc4c(c3)CC(=O)N4)ncc2C(F)(F)F)n1)S(C)(=O)=O", "test": "cell-free assay, competition with immobilised ligand", "conditions": "1 µM", "remaining binding": "72%"}
{"SMILES": "CN(c1nccc(-c2cnn3ncccc23)n1)C1CC1", "test": "binding", "conditions": "1 µM", "remaining binding": "100%"}
{"SMILES": "COc1ccc2c(c1)O[C@H](c1ccc(OC)c(OC)c1)C[C@@H]2NC(=O)C1(c2ccc3c(c2)OC(F)(F)O3)CC1", "test": "cell-free assay, competition with immobilised ligand", "conditions": "1 µM", "remaining binding": "100%"}
{"SMILES": "O=C(c1ccc(Nc2ncc(Cl)c(-c3ccc(Cl)s3)n2)cc1)N1CCC(N2CCCC2)CC1", "test": "binding, competition with immobilised ligand", "conditions": "1 µM", "remaining binding": "70%"}
{"SMILES": "CC1CCCN1c1nccc(-c2cnn3ncccc23)n1 (stereo not shown)", "test": "binding", "conditions": "1 µM", "remaining binding": "100%"}
{"SMILES": "CC(=O)Nc1c(C(C)=O)c(=O)n(C)c2nc(-c3ccc(Cl)cc3Cl)c(-c3ccc(Cl)cc3)cc12", "test": "cell-free assay, competition with immobilised ligand", "conditions": "1 µM", "remaining binding": "82%"}
